TRPC4 inh: blocks the mouse TRPC4 cation channel | Q9QUQ5 | HEK293 TRPC4beta/mu-opioid, DAMGO-evoked Fluo4 calcium flux; stronger effect = lower value | B-score at 10 µM | hit rate 0.39% among 300,000;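 active means B-score over 3 SD under the library average, no early fluorescence shift, positive overall ratio signal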
Target sequence (Q9QUQ5 whole entry, looked up): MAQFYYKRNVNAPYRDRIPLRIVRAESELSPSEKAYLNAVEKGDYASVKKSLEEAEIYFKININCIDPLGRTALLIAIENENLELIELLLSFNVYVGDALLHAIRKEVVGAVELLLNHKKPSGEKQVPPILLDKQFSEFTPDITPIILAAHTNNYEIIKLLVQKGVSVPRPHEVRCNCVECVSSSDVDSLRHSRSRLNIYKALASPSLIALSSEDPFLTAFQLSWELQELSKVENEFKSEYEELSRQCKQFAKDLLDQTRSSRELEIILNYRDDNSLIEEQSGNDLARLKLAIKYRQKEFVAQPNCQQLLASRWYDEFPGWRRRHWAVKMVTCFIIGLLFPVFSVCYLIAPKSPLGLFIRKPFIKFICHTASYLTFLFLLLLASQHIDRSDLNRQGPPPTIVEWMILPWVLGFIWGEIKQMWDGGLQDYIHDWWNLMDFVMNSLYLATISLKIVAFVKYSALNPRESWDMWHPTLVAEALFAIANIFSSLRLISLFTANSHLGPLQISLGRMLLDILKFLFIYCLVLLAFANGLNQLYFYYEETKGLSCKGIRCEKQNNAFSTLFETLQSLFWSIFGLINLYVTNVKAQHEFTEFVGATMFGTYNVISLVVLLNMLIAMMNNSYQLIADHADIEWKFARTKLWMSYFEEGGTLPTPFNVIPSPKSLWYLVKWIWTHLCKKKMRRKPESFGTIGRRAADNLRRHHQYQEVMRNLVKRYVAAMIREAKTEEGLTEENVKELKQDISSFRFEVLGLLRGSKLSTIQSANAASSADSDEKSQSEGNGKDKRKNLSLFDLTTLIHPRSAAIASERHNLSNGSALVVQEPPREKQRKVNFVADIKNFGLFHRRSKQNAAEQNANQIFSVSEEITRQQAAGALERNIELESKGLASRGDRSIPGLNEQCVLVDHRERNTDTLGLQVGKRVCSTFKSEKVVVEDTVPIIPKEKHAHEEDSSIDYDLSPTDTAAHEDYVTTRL
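Test system – stable TRPC4beta/mu-opioid receptor HEK293 cells · Probe or stimulus – DAMGO, a submaximal dose followed by a maximal one · Dosing – one concentration per compound · Signal – Fluo4 calcium fluorescence by kinetic imaging, 5 s 1 Hz baseline · Evaluation – per-well B score of integrated baseline-normalized Fluo4 ratio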
TRPC6 act: mouse TRPC6 channel activation. HEK293-TRPC6 membrane potential dye fluorescence; stronger effect = higher value. B-score at 10 µM. hit rate 0.13% among 310,000. AID 2550;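 active means B-score of the integrated fluorescence ratio above library mean plus 3 SD, and starting fluorescence ratio within library mean plus 5 SD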;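 further: higher score means more depolarization so channel activation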
TRPC4 agonist: TRPC4 (mouse) channel activation. Q9QUQ5. HEK293 TRPC4beta/mu-opioid, Fluo4 calcium fluorescence; stronger effect = higher value. B-score at 10 µM. hit rate 0.49% among 310,000;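 active means B-score above 5 SD of library B-scores, and initial fluorescence ratio not above library mean plus 5 SD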;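 further: positive B-score marks a calcium rise read as TRPC4 activation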
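Assay system: HEK293 stable line with TRPC4beta plus mu-opioid receptor; schedule: 45 min room-temperature Fluo4 loading, 110 s read; technique: kinetic Fluo4 calcium fluorescence; evaluation: integrated baseline-normalised fluorescence ratio, converted to per-well B score; controls: buffer (low) and maximal DAMGO (high)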
TRPC4 potent: allosterically enhances the mouse TRPC4 cation channel; hit rate 0.42% among 310,000; HEK293 TRPC4beta/mu-opioid, DAMGO EC20, Fluo-4 Ca2+ flux; stronger effect = higher value; B-score at 10 µM; Q9QUQ5;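 active means B-score of calcium response area above 5 SD of library B-scores, with initial fluorescence ratio within 5 SD of library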;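 further: B-score of integrated fluorescence ratio over time as area under calcium response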
TRPC6 inh: blocks the mouse TRPC6 cation channel; Q61143; HEK293-TRPC6, membrane potential dye, ACh-evoked depolarization; stronger effect = lower value; B-score at 10 µM; hit rate 1.1% among 310,000;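 active means B-score under library mean minus 3 SD, initial fluorescence not abnormally high, positive integrated signal ratio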;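 further: B-score derived from integrated fluorescence ratio over the kinetic read; more negative B-score means stronger inhibition of depolarization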
Starred values were filed as active, the others as inactive; i = inactive; . = no result given. Compounds with a hit are over-represented: about 2.3% of the library has one in this group of screens.

SMILES	TRPC4 inh	TRPC6 act	TRPC4 agonist	TRPC4 potent	TRPC6 inh
O=C(Nc1ccccc1)C1=C[C@H](c2csc3ccccc23)C[C@H](OCc2ccc(CO)cc2)O1	i	i	i	14*	i
CC(Nc1nc(N2CCNCC2)nc2ccccc12)c1ccccc1 (configuration not stated)	i	i	103*	i	i
CC1(C)CC(=O)C(C=NCCN2CCN(C3CC(=O)N(c4cccc(Br)c4)C3=O)CC2)=C(O)C1 (configuration not stated)	i	i	i	29*	i
Cc1cc(Cl)cc(C)c1OCCCCCn1ccnc1	i	i	86*	i	i
O=C(NCc1ccccc1)C1=C[C@H](c2ccccc2)C[C@H](OCc2ccc(CO)cc2)O1	i	i	176*	i	i
CCOC(=O)C1(CCOc2ccccc2)CCN(Cc2ccc3c(c2)OCCO3)CC1	i	i	61*	i	i
N#Cc1cnn(Cc2ccc(Cl)cc2)c1N	.	i	i	i	i
Cc1oc(-c2ccccc2F)nc1CS(=O)(=O)CC(=O)NCCCN1CC(C)CC(C)C1 (configuration not stated)	i	i	57*	i	i
O=C(Nc1ccc2c(c1)CCC2)c1cnc(Cl)c(Cl)c1	i	i	i	i	i
Cc1ccc(C)c(NC(=O)CCc2nnc3ccc(NCc4ccco4)nn23)c1	i	i	i	i	i
O=C(CN1CCOCC1)Nc1c2c(nc3ccccc13)N(Cc1ccccc1)CC2	i	i	i	i	i
Cc1csc2c(N3CCN(C(=O)Nc4ccccc4)CC3)ncnc12	i	i	185*	i	i
COc1ccc(C(=O)C2CCCN(Cc3cccn3-c3nccs3)C2)cc1F (configuration not stated)	i	i	i	i	i
CC1CCN(S(=O)(=O)c2cc(F)ccc2CN2C(=O)c3cccnc3C2=O)CC1	i	i	i	i	i
CC1CCCN(C2(O)C(=O)Nc3ccc(Cl)cc32)C1 (configuration not stated)	i	i	i	i	i
CC(=O)/C(C(=N)N1CCN(Cc2ccccc2)CC1)=C(\C)O	i	i	i	i	i
CCNS(=O)(=O)c1ccc(NC(=O)Nc2ccc3c(c2)OCO3)cc1	i	i	61*	i	i
CCCN(CCC)CCCNC(=O)c1cc2c(=O)[nH]c3ccccc3c2s1	i	i	80*	i	i
O=C(CCCN1C(=O)c2cccc3cccc(c23)C1=O)N1CCN(c2ccc(F)cc2)CC1	i	i	i	i	i
COc1ccc(O)c(CN2CCCC(N3CCN(c4ccccc4OC)CC3)C2)c1 (configuration not stated)	i	i	43*	i	i
CCOc1ccc(-c2cc(NC(=O)c3c(F)cccc3F)c(C(=O)O)s2)cc1	-5*	i	i	i	i
CC12CC3CC(C)(C1)CC(C(=O)N1CCCC1)(C3)C2	-6*	i	i	i	i
CC(=O)N1CCCc2ccc(NS(=O)(=O)c3ccc(C)c(C)c3)cc21	i	i	i	i	i
CC1=Nc2ccccc2/C1=C/c1nc(-c2ccc(C)s2)oc1O	i	i	i	i	i
COc1ccc(C)cc1NCc1ccc([N+](=O)[O-])cc1	i	i	i	i	i
CC1CCN(CCCOc2ccc(OCc3ccccc3)cc2)CC1	-6*	i	i	i	i
Cc1ccc(-c2csc(N3CCC[C@@H]3C(=O)NCCn3c(-c4ccncc4)nc4ccccc43)n2)cc1	i	i	i	i	i
O=C(CN(C(=O)c1csnn1)c1cccc(Cl)c1)NC1CCCCC1	i	i	i	i	i
CCOC(=O)C1=C(C)N(C)C(=S)NC1c1ccc(Cl)cc1 (configuration not stated)	-6*	i	i	i	i
CCc1ccc2c(c1)[C@]1(C(=O)N2)[C@@H]2C(=O)N(Cc3ccccc3)C(=O)[C@@H]2[C@@H]2CCCN21	i	i	i	i	i

From PubChem BioAssay
